Data: ChEMBL document CHEMBL5724801, “EUbOPEN Chemogenomics Library - Multiplex” (2024)
Where “and” joins values, the source holds several entries; their conditions need not be identical. Equal entries are not always repeated.

Test system: Fibroblast
Assay: Multiplex assay against human fibroblast
Assay type: toxicity, cell-based
In short: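 Hoechst33342, BioTracker Green Microtubule Cytoskeleton Dye, MitoTracker Red and Annexin V Alexa Fluor 680 were added to live cells at seeding, and imaging on a CQ1 microscope at 37°C and 5% CO2 followed compound addition. Gating by CellPathfinder machine learning separated cells into Hoechst high-intensity objects or normal cells, then normal cells into healthy, pyknosed or fragmented nuclei, then pyknosed cells into mitotic or apoptotic. Per cents of healthy-nucleus cells are reported for the tubulin, mitochondrial-mass and membrane-permeability phenotypes.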

[1] = 12 h, 1 µM, compound concentration 1 uM
[2] = 12 h, 10 µM, compound concentration 10 uM
[3] = 24 h, 1 µM, compound concentration 1 uM
[4] = 24 h, 10 µM, compound concentration 10 uM
[5] = 48 h, 1 µM, compound concentration 1 uM
[6] = 48 h, 10 µM, compound concentration 10 uM

CN(C)Cc1cccc(NC(=C2C(=O)Nc3cc(C(N)=O)ccc32)c2ccccc2)c1
Population Apoptotic (%) [1]: 0% and 16.22%
Population Fragmented Nuclei (%) [1]: 12% and 11.4%
Population Healthy Nuclei (%) [1]: 66.67% and 69.43%
Population Hoechst High Intensity Objects (%) [1]: 0%
Population Membrane Permeable-Phenotype (%) [1]: 4% and 2.99%
Population Mitochondria Different-Phenotype (%) [1]: 10% and 8.21%
Population Mitotic Cells (%) [1]: 100% and 83.78%
Population Normal (%) [1]: 100%
Population Pyknosed Nuclei (%) [1]: 21.33% and 19.17%
Population Tubulin-Different-Phenotype (%) [1]: 20% and 13.43%
Total Cell Count [1]: 150 and 193
Population Apoptotic (%) [2]: 29.55% and 27.03%
Population Healthy Nuclei (%) [2]: 68.3% and 82.06%
Population Hoechst High Intensity Objects (%) [2]: 0%
Population Membrane Permeable-Phenotype (%) [2]: 9.39% and 4.65%
Population Mitochondria Different-Phenotype (%) [2]: 16.57% and 13.49%
Population Mitotic Cells (%) [2]: 70.45% and 72.97%
Population Normal (%) [2]: 100%
Population Pyknosed Nuclei (%) [2]: 16.6% and 14.12%
Population Tubulin-Different-Phenotype (%) [2]: 48.62% and 53.95%
Total Cell Count [2]: 265 and 262
Population Apoptotic (%) [3]: 23.81% and 25%
Population Fragmented Nuclei (%) [3]: 7.65% and 8.11%
Population Healthy Nuclei (%) [3]: 80% and 81.08%
Population Hoechst High Intensity Objects (%) [3]: 0%
Population Membrane Permeable-Phenotype (%) [3]: 4.41% and 2%
Population Mitochondria Different-Phenotype (%) [3]: 5.15% and 6.67%
Population Mitotic Cells (%) [3]: 76.19% and 75%
Population Normal (%) [3]: 100%
Population Pyknosed Nuclei (%) [3]: 12.35% and 10.81%
Population Tubulin-Different-Phenotype (%) [3]: 8.82% and 14.67%
Total Cell Count [3]: 170 and 185
Population Apoptotic (%) [4]: 16.28% and 31.25%
Population Fragmented Nuclei (%) [4]: 12.59% and 7.12%
Population Healthy Nuclei (%) [4]: 71.94% and 80.9%
Population Hoechst High Intensity Objects (%) [4]: 0%
Population Membrane Permeable-Phenotype (%) [4]: 5.5% and 3.24%
Population Mitochondria Different-Phenotype (%) [4]: 9% and 14.35%
Population Mitotic Cells (%) [4]: 83.72% and 68.75%
Population Normal (%) [4]: 100%
Population Pyknosed Nuclei (%) [4]: 15.47% and 11.99%
Population Tubulin-Different-Phenotype (%) [4]: 48.5% and 61.11%
Total Cell Count [4]: 278 and 267
Population Apoptotic (%) [5]: 40% and 44.44%
Population Fragmented Nuclei (%) [5]: 11.24% and 9.23%
Population Healthy Nuclei (%) [5]: 83.15% and 76.92%
Population Hoechst High Intensity Objects (%) [5]: 0%
Population Membrane Permeable-Phenotype (%) [5]: 1.35% and 5.33%
Population Mitotic Cells (%) [5]: 60% and 55.56%
Population Normal (%) [5]: 100%
Population Pyknosed Nuclei (%) [5]: 5.62% and 13.85%
Population Tubulin-Different-Phenotype (%) [5]: 8.11% and 15.33%
Total Cell Count [5]: 178 and 195
Population Apoptotic (%) [6]: 47.37% and 60%
Population Healthy Nuclei (%) [6]: 76.72% and 86.82%
Population Hoechst High Intensity Objects (%) [6]: 0%
Population Membrane Permeable-Phenotype (%) [6]: 5.06% and 5.36%
Population Mitochondria Different-Phenotype (%) [6]: 6.23% and 7.14%
Population Mitotic Cells (%) [6]: 52.63% and 40%
Population Normal (%) [6]: 100%
Population Pyknosed Nuclei (%) [6]: 5.67% and 7.75%
Population Tubulin-Different-Phenotype (%) [6]: 40.86% and 67.41%
Total Cell Count [6]: 335 and 258

C[C@H](N)COC(=O)[C@@H](CCCCN)NC(=O)Cc1c(-c2ccc3ccccc3c2)[nH]c2c1ccc1ccccc12
Population Apoptotic (%) [1]: 32% and 50%
Population Fragmented Nuclei (%) [1]: 18% and 25%
Population Healthy Nuclei (%) [1]: 65% and 51%
Population Hoechst High Intensity Objects (%) [1]: 1% and 4%
Population Membrane Permeable-Phenotype (%) [1]: 0% and 5%
Population Mitochondria Different-Phenotype (%) [1]: 7% and 4%
Population Mitotic Cells (%) [1]: 67% and 50%
Population Normal (%) [1]: 98% and 95%
Population Pyknosed Nuclei (%) [1]: 15% and 23%
Population Tubulin-Different-Phenotype (%) [1]: 32% and 36%
Total Cell Count [1]: 179 and 170
Population Apoptotic (%) [2]: 43% and 62%
Population Fragmented Nuclei (%) [2]: 13% and 32%
Population Healthy Nuclei (%) [2]: 69% and 50%
Population Hoechst High Intensity Objects (%) [2]: 2% and 7%
Population Membrane Permeable-Phenotype (%) [2]: 1% and 5%
Population Mitochondria Different-Phenotype (%) [2]: 8% and 6%
Population Mitotic Cells (%) [2]: 56% and 37%
Population Normal (%) [2]: 97% and 92%
Population Pyknosed Nuclei (%) [2]: 16% and 17%
Population Tubulin-Different-Phenotype (%) [2]: 33% and 47%
Total Cell Count [2]: 183 and 167
Population Apoptotic (%) [3]: 53% and 29%
Population Fragmented Nuclei (%) [3]: 16% and 25%
Population Healthy Nuclei (%) [3]: 66% and 54%
Population Hoechst High Intensity Objects (%) [3]: 3% and 7%
Population Membrane Permeable-Phenotype (%) [3]: 0% and 3%
Population Mitochondria Different-Phenotype (%) [3]: 5% and 7%
Population Mitotic Cells (%) [3]: 46% and 70%
Population Normal (%) [3]: 96% and 92%
Population Pyknosed Nuclei (%) [3]: 17% and 20%
Population Tubulin-Different-Phenotype (%) [3]: 30% and 39%
Total Cell Count [3]: 179 and 162
Population Apoptotic (%) [4]: 63% and 50%
Population Fragmented Nuclei (%) [4]: 13% and 36%
Population Healthy Nuclei (%) [4]: 74% and 50%
Population Hoechst High Intensity Objects (%) [4]: 7% and 6%
Population Membrane Permeable-Phenotype (%) [4]: 0% and 5%
Population Mitochondria Different-Phenotype (%) [4]: 5%
Population Mitotic Cells (%) [4]: 36% and 50%
Population Normal (%) [4]: 92% and 93%
Population Pyknosed Nuclei (%) [4]: 11% and 13%
Population Tubulin-Different-Phenotype (%) [4]: 31% and 54%
Total Cell Count [4]: 171 and 159
Population Apoptotic (%) [5]: 72% and 51%
Population Fragmented Nuclei (%) [5]: 21% and 30%
Population Healthy Nuclei (%) [5]: 65% and 50%
Population Hoechst High Intensity Objects (%) [5]: 5% and 2%
Population Membrane Permeable-Phenotype (%) [5]: 0% and 3%
Population Mitochondria Different-Phenotype (%) [5]: 7% and 6%
Population Mitotic Cells (%) [5]: 27% and 48%
Population Normal (%) [5]: 94% and 97%
Population Pyknosed Nuclei (%) [5]: 12% and 18%
Population Tubulin-Different-Phenotype (%) [5]: 26% and 39%
Total Cell Count [5]: 186 and 169
Population Apoptotic (%) [6]: 46% and 55%
Population Fragmented Nuclei (%) [6]: 16% and 36%
Population Healthy Nuclei (%) [6]: 68% and 52%
Population Hoechst High Intensity Objects (%) [6]: 9% and 5%
Population Membrane Permeable-Phenotype (%) [6]: 0% and 7%
Population Mitochondria Different-Phenotype (%) [6]: 4% and 8%
Population Mitotic Cells (%) [6]: 53% and 44%
Population Normal (%) [6]: 90% and 94%
Population Pyknosed Nuclei (%) [6]: 15% and 11%
Population Tubulin-Different-Phenotype (%) [6]: 35% and 54%
Total Cell Count [6]: 185 and 166

COCCNc1nc2ccc(C#CC3(O)CCCCC3)cc2n1-c1ccnc(N)n1
Population Apoptotic (%) [1]: 15.09% and 20.51%
Population Fragmented Nuclei (%) [1]: 19.05% and 7.25%
Population Healthy Nuclei (%) [1]: 44.9% and 73.91%
Population Hoechst High Intensity Objects (%) [1]: 0%
Population Membrane Permeable-Phenotype (%) [1]: 4.55% and 1.96%
Population Mitochondria Different-Phenotype (%) [1]: 9.09% and 12.42%
Population Mitotic Cells (%) [1]: 84.91% and 79.49%
Population Normal (%) [1]: 100%
Population Pyknosed Nuclei (%) [1]: 36.05% and 18.84%
Population Tubulin-Different-Phenotype (%) [1]: 18.18% and 27.45%
Total Cell Count [1]: 147 and 207
Population Apoptotic (%) [2]: 2.5% and 7.32%
Population Fragmented Nuclei (%) [2]: 15.71% and 12.57%
Population Healthy Nuclei (%) [2]: 46.19% and 64%
Population Hoechst High Intensity Objects (%) [2]: 0%
Population Membrane Permeable-Phenotype (%) [2]: 7.22% and 1.79%
Population Mitochondria Different-Phenotype (%) [2]: 27.84% and 21.43%
Population Mitotic Cells (%) [2]: 97.5% and 92.68%
Population Normal (%) [2]: 100%
Population Pyknosed Nuclei (%) [2]: 38.1% and 23.43%
Population Tubulin-Different-Phenotype (%) [2]: 56.7% and 54.46%
Total Cell Count [2]: 210 and 175
Population Apoptotic (%) [3]: 9.76% and 17.39%
Population Fragmented Nuclei (%) [3]: 9.09% and 9.43%
Population Healthy Nuclei (%) [3]: 62.24% and 79.72%
Population Hoechst High Intensity Objects (%) [3]: 0%
Population Membrane Permeable-Phenotype (%) [3]: 3.37% and 5.33%
Population Mitochondria Different-Phenotype (%) [3]: 11.24% and 10.06%
Population Mitotic Cells (%) [3]: 90.24% and 82.61%
Population Normal (%) [3]: 100%
Population Pyknosed Nuclei (%) [3]: 28.67% and 10.85%
Population Tubulin-Different-Phenotype (%) [3]: 19.1% and 25.44%
Total Cell Count [3]: 143 and 212
Population Apoptotic (%) [4]: 12.33% and 20.59%
Population Fragmented Nuclei (%) [4]: 14.35% and 10.86%
Population Healthy Nuclei (%) [4]: 51.85% and 69.71%
Population Hoechst High Intensity Objects (%) [4]: 0%
Population Membrane Permeable-Phenotype (%) [4]: 3.57% and 1.64%
Population Mitochondria Different-Phenotype (%) [4]: 25% and 18.03%
Population Mitotic Cells (%) [4]: 87.67% and 79.41%
Population Normal (%) [4]: 100%
Population Pyknosed Nuclei (%) [4]: 33.8% and 19.43%
Population Tubulin-Different-Phenotype (%) [4]: 66.96% and 65.57%
Total Cell Count [4]: 216 and 175
Population Apoptotic (%) [5]: 22.22% and 37.5%
Population Fragmented Nuclei (%) [5]: 10.74% and 6.49%
Population Healthy Nuclei (%) [5]: 77.18% and 86.58%
Population Hoechst High Intensity Objects (%) [5]: 0%
Population Membrane Permeable-Phenotype (%) [5]: 1.74% and 2.5%
Population Mitotic Cells (%) [5]: 77.78% and 62.5%
Population Normal (%) [5]: 100%
Population Pyknosed Nuclei (%) [5]: 12.08% and 6.93%
Population Tubulin-Different-Phenotype (%) [5]: 10.43% and 26.5%
Total Cell Count [5]: 149 and 231
Population Apoptotic (%) [6]: 11.43% and 24%
Population Fragmented Nuclei (%) [6]: 12.66% and 9.66%
Population Healthy Nuclei (%) [6]: 72.57% and 76.14%
Population Hoechst High Intensity Objects (%) [6]: 0%
Population Membrane Permeable-Phenotype (%) [6]: 2.91% and 5.97%
Population Mitochondria Different-Phenotype (%) [6]: 18.02% and 10.45%
Population Mitotic Cells (%) [6]: 88.57% and 76%
Population Normal (%) [6]: 100%
Population Pyknosed Nuclei (%) [6]: 14.77% and 14.2%
Population Tubulin-Different-Phenotype (%) [6]: 42.44% and 58.96%
Total Cell Count [6]: 237 and 176
